The list is not random: actives were taken first. Their share in the collection is about 1.9%.
M5 ag – human M5 muscarinic receptor agonists, primary screen, CHO-K1 cells, Fluo-8 calcium fluorescence; AID 624037, 2012; activation, % at 3 µM; Muscarinic acetylcholine receptor M5 (Homo sapiens), P08912; hit rate 0.19% among 360,000; CHO-K1 hM5 cells; 0% DMSO wells, 100% maximal acetylcholine response;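 active = activation above the run's mean over test compounds plus 3 SD, cut at about 23% in these data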;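 note: signal is peak over basal fluorescence ratio across the kinetic read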
Target sequence (P08912 whole entry, looked up): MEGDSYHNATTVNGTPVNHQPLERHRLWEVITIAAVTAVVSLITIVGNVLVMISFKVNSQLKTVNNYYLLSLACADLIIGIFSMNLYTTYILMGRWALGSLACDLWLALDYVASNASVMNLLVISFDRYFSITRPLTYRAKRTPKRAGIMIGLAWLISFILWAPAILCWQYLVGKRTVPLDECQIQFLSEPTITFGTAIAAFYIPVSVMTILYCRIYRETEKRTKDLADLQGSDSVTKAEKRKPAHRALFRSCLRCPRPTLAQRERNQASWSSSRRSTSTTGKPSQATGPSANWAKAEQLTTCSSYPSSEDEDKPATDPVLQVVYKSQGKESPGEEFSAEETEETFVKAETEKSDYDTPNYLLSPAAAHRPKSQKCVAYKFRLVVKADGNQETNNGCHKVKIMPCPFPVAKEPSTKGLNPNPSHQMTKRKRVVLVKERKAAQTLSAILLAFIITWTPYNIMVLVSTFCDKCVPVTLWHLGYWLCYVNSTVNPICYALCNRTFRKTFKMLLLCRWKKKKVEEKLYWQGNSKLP
CHRM5 PAM – human M5 muscarinic receptor positive allosteric modulators, primary screen, CHO-K1 cells, Fluo-8 calcium fluorescence. Muscarinic acetylcholine receptor M5 (Homo sapiens), P08912. AID 624038, 2012. CHO-K1 hM5, ACh EC20 PAM; 0% = ACh EC20, 100% = ACh EC100. activation, % at 3 µM. hit rate 0.3% among 360,000;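 active = activation above the run cutoff, the mean activation of all test compounds plus 3 SD, cut at about 18% in these data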
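Test system: CHO-K1 hM5 cells / Doses: single-point, 3 µM nominal / Times: Post-acetylcholine fluorescence recording 140 s / Technique: Fluo-8 calcium fluorescence / Measure: Max/basal fluorescence ratio as % of EC20–EC100 ACh window / Benchmarks: low control EC20 acetylcholine (0%), high control EC100 acetylcholine (100%) / Replicates: one well per compound, no replicates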
M4 ag – human M4 muscarinic receptor agonists, primary screen, CHO-K1 cells, Fluo-8 calcium fluorescence; Muscarinic acetylcholine receptor M4 (Homo sapiens), P08173; CHO-K1 hM4/Gqi5; vehicle 0%, full acetylcholine response 100%; activation, % at 3 µM; hit rate 0.14% among 360,000;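 active = activation above the run mean over all test wells plus 3 SD, cut at about 32% in these data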;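 note: peak over basal fluorescence ratio per well then scaled between controls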
M4 PAM – human M4 muscarinic receptor positive allosteric modulators, primary screen, CHO-K1 cells, Fluo-8 calcium fluorescence; hit rate 0.4% among 360,000; CHO-K1 hM4/Gqi5, ACh EC20; 0% = ACh EC20, 100% = maximal ACh; activation, % at 3 µM;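 active = activation above its plate's cutoff, the mean activation of sample wells plus 3 SD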
CHRM5 antagonist – human M5 muscarinic receptor antagonists, primary screen, CHO cells, Fluo-8 calcium fluorescence; Muscarinic acetylcholine receptor M5 (Homo sapiens), P08912; CHO-hM5 cells, ACh EC80; inhibition, % at 3 µM; hit rate 0.59% among 360,000;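 active = inhibition above a per-plate cutoff, the mean of that plate's test compounds plus 3 SD, cut at about 27% in these data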
M4 antag – human M4 muscarinic receptor antagonists, primary screen, CHO cells, Fluo-8 calcium fluorescence; Muscarinic acetylcholine receptor M4 (Homo sapiens), P08173; hit rate 0.73% among 360,000; inhibition, % at 3 µM; CHO-hM4 cells, ACh EC80;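 active = inhibition above its plate's cutoff, the mean inhibition of sample wells plus 3 SD, cut at about 27% in these data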
A number is an active result; - = inactive; ! = not confirmed by another sample.

SMILES | M5 ag | CHRM5 PAM | M4 ag | M4 PAM | CHRM5 antagonist | M4 antag
CCN1CCN(c2ccc(NC(=O)COc3ccc(Cl)cc3C)cc2)CC1 | - | - | - | - | 42 | 28
COc1cccc(N2CCN(c3ncnc4c3cnn4-c3ccc(C)cc3C)CC2)c1 | - | - | - | - | 47 | 47
O=C(OCCN1CCCCC1)C1(c2ccccc2)CCCC1 | - | - | - | - | 99 | 91
Cc1ccc(C)c(NC(=O)CN(C)C(=O)C2=NNC(=O)CC2)c1 | - | - | - | - | - | -
Cc1ccc(S(=O)(=O)N2CC3=C(C2)C2CC2(C)C3)cc1 (centres undefined) | - | - | - | - | - | -
COCCN(C(=O)Cc1coc2cc(C)c(C)cc12)c1c(N)n(Cc2ccccc2)c(=O)[nH]c1=O | - | - | - | - | 100.4 | -
Cc1cc(C)cc(NC(=O)CCC(=O)Nc2nnc(C(C)C)s2)c1 | - | - | - | - | - | -
CN(CC(=O)NCc1ccco1)CC(=O)Nc1c(Cl)cccc1Cl | - | 18 | - | - | - | -
NS(=O)(=O)c1cccc(NC(=O)c2cccs2)c1 | - | - | - | - | - | -
CC(C)(C)C(=O)Nc1cccc(-c2nc3ccccc3c(=O)o2)c1 | - | - | - | - | - | -
CCN(CC)CC#CC(O)(c1ccccc1)c1ccccc1 | - | - | - | - | 98 | 88
C#CCOCCOCCOCCNc1nc(N2CCN(C(=O)[C@H](C)n3cc(CCC(=O)O)nn3)CC2)nc(N2CCN(C(=O)[C@H](Cc3ccc(O)cc3)n3cc(CCO)nn3)CC2)n1 | - | - | - | - | - | -
O=C(CC(=O)c1cc(Cl)ccc1O)c1ccccc1 | - | - | - | - | - | -
O=C(Oc1cccc2c(OC(=O)N3CCOCC3)cccc12)N1CCOCC1 | - | - | - | - | - | -
COc1ccccc1/C=C/C(=O)N1CCN(S(=O)(=O)c2cccs2)CC1 | - | - | - | - | - | -
COc1ccc(NC(=O)/C(Cl)=C(/Cl)S(=O)Cc2ccccc2)cn1 (centres undefined) | - | - | - | - | 41.8 | 36.0
CC(C)CC(NC(=O)c1ccc(Cl)cc1Cl)C(=O)O (centres undefined) | - | 19 | - | - | - | -
CCN(CC)c1nc(Nc2ccc([N+](=O)[O-])cc2)nc(N(CC)CC)n1 | - | - | - | - | - | -
COc1ccc(-c2csc(N(CCCN(C)C)C(=O)c3ccccc3C)n2)cc1 | - | - | - | - | - | -
CS(=O)(=O)Nc1cccc(C(=O)OCCCOc2ccc(F)cc2)c1 | - | - | - | - | - | -
CCC(=O)C1CCCN(C(=O)CCc2nnc(C3(c4ccc(Cl)cc4)CCC3)o2)C1 (centres undefined) | - | - | - | 21 | - | -
N#CCSc1ccc2nc(-c3ccccc3)cn2n1 | - | - | - | - | - | -
CCOC(=O)/C(=C\C=C1/Sc2ccccc2N1CC)C(C)=O | 36 | - | 52 | - | - | -
COc1ccc(NC(=O)COC(=O)CC2CC3CCC2C3)c([N+](=O)[O-])c1 (centres undefined) | - | - | - | 21.1 | - | -
COc1cccc(/C=C/C(=O)OCCN2C(=O)c3ccccc3C2=O)c1 | - | - | - | - | - | -
SMILES | M5 ag | CHRM5 PAM | M4 ag | M4 PAM | CHRM5 antagonist | M4 antag
Cc1cc(C)c(OCC(=O)Nc2ccccc2N2CCOCC2)c(C)c1 | 28 | - | - | - | - | 35
C/C(=N\OCc1ccc(C#N)cc1)c1ccc(S(=O)(=O)N(C)C)cc1 | - | - | - | - | 28 | -
S=C(NCc1ccco1)Nc1ccc(Cl)c(Cl)c1 | - | - | - | - | - | -
Cc1[nH]c(=S)c(C#N)c(C)c1CC(=O)c1ccc(Br)cc1 | - | - | - | - | - | -
CCOc1ccc(N2CC(C(=O)NCc3ccc4c(c3)OCO4)CC2=O)cc1 (centres undefined) | - | - | - | - | - | -
CCOC1=C2[C@@H](CN(S(=O)(=O)c3ccccc3C)[C@H]2c2ccc(Cl)cc2)[C@H]2C(=O)NC(=O)[C@H]2C1 | - | - | - | - | - | 43
CC(=O)c1cc2c(cc1NS(=O)(=O)c1ccccc1)OCO2 | - | - | - | - | - | 30
CCOC(=O)/C(=C/C=C1\Sc2cc(C)c(C)cc2N1CC)C(C)=O | - | - | - | - | - | -
CN1CCc2c(c3ccccc3n2Cc2ccccc2)C1 | - | - | - | - | 42 | 57
Cc1ccc(NC(=O)OCCN2CCN(S(=O)(=O)c3ccc(C)cc3)CCC2=O)cc1 | - | - | - | - | - | -
CCCCSc1nc2ccc(Nc3nc(N4CCOCC4)nc(N4CCOCC4)n3)cc2s1 | - | - | - | 24 | - | -
CC(=O)c1c(C)[nH]c(C(=O)Nc2cccc(C(F)(F)F)c2)c1C | - | - | - | - | 29 | -
O=C(CSc1nc(O)cc(=O)[nH]1)N1CCOCC1 | - | - | - | - | - | -
COc1cccc(CN(C)C(=O)c2ccc(OCC(=O)Nc3cccc(C(F)(F)F)c3)c(OC)c2)c1 | - | - | - | - | 29 | -
Cn1c(-c2ccc3c(c2)OCO3)cnc1NCc1ccccc1Cl | - | - | - | - | - | 50.4
Cc1ccc(-c2csc(NC(=O)c3ccc(-c4ccccc4)cc3)n2)o1 | - | - | - | - | - | 40
O=C(c1cc(Cl)cc(Cl)c1)N1CCC2CC1c1cc(N3CCCCC3)ccc12 (centres undefined) | - | - | - | - | - | 27
C[C@H](CO)N1C[C@H](C)[C@@H](CN(C)C(=O)c2cc(-c3ccccc3)on2)OCc2cn(nn2)CCCC1=O | - | - | - | - | - | -
CCc1ccc(OC2(C)CCN(Cc3ccccc3OC(F)F)C2)cc1 (centres undefined) | - | - | - | - | - | -
O=C(O)CSCC(=O)NCc1ccc(Cl)cc1 | - | - | - | 28 | - | -
Cc1nn(CC(=O)NCCCN2CCC(Cc3ccccc3)CC2)c(=O)c2cc(-c3ccccc3)nn12 | - | - | - | - | - | -
CCN(CC)CCOC(=O)c1ccc(NC(=O)C2(c3ccccc3)CCCC2)cc1 | - | - | - | - | 36 | -
